ChEMBL document CHEMBL1629615, “Intrapulmonary pharmacokinetics and pharmacodynamics of posaconazole at steady state in healthy subjects” (Antimicrob Agents Chemother, 2009)

Experiments:
[1] = AUC (0 to 12 hrs) in healthy human alveolar cell at 400 mg, po every 12 hrs for 7 days; format: ADME, organism-based, Pneumocyte; parameters: time < 12 hr, dose 400 mg, route oral; conditions: alveolar cells
In short: (§1)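 Noncompartmental analysis of day-8 concentration-time data after 14 oral 400 mg doses every 12 h. Plasma parameters came from each subject's profile. ELF and alveolar cell values came from mean concentrations at each BAL time (3 to 24 h). AUC0-12 was calculated by the linear trapezoidal method.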

Homo sapiens [2] = experiment: Toxicity in healthy human plasma assessed as hematological analysis at 400 mg, po every 12 hrs for 7 days; format: organism-based; conditions: in vivo
In short: (§2)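 Safety in healthy adults (21 to 55 y) given 400 mg orally every 12 h with a high-fat meal for 14 doses. Screening blood chemistry, hematology, urinalysis and ECG (corrected QT) were repeated on day 8.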

[3] = Ratio of Drug level in healthy human alveolar cell to drug level in healthy human plasma at 400 mg, po every 12 hrs for 7 days measured after 5 hrs of last dose; format: ADME, organism-based, Pneumocyte; conditions: alveolar cells / plasma
[4] = Tmax in healthy human lung epithelial lining fluid at 400 mg, po every 12 hrs for 7 days; format: ADME, organism-based; in short: as §1
[5] = Ratio of Drug level in healthy human alveolar cell to drug level in healthy human plasma at 400 mg, po every 12 hrs for 7 days measured after 3 hrs of last dose; format: ADME, organism-based, Pneumocyte; conditions: alveolar cells / plasma
[6] = Drug level in healthy human alveolar cell at 400 mg, po every 12 hrs for 7 days measured after 5 hrs of last dose; format: ADME, organism-based, Pneumocyte; conditions: alveolar cells, read-out: Drug uptake
In short: (§3)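 Healthy adults got 400 mg oral suspension (40 mg/ml) 10 min after a high-fat meal every 12 h, for 14 doses over 8 days. Each subject had one bronchoscopy with BAL under topical lidocaine, no sedation, at 3, 5, 8, 12 or 24 h after the last dose. BAL fluid was spun at 400 x g for 5 min at 4°C. Supernatant and cell pellet were frozen at –70°C and assayed by LC-MS/MS against a plasma calibration curve. ELF volume was derived from urea.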

[7] = Drug level in healthy human alveolar cell at 400 mg, po every 12 hrs for 7 days measured after 12 hrs of last dose; format: ADME, organism-based, Pneumocyte; conditions: alveolar cells, read-out: Drug uptake; in short: as §3
[8] = Ratio of Drug level in healthy human alveolar cell to drug level in healthy human plasma at 400 mg, po every 12 hrs for 7 days measured after 8 hrs of last dose; format: ADME, organism-based, Pneumocyte; conditions: alveolar cells / plasma
[9] = Ratio of Drug level in healthy human lung epithelial lining fluid to drug level in healthy human plasma at 400 mg, po every 12 hrs for 7 days measured after 3 hrs of last dose; format: ADME, organism-based
[10] = Ratio of AUC (0 to 24 hrs) in healthy human alveolar cell at 400 mg, po every 12 hrs for 7 days to MIC90 for Aspergillus spp.; format: functional, Pneumocyte
[11] = Cmax in healthy human plasma at 400 mg, po every 12 hrs for 7 days; format: ADME, organism-based; parameters: dose 400 mg, route oral; in short: as §1
[12] = Ratio of Cmax in healthy human lung epithelial lining fluid at 400 mg, po every 12 hrs for 7 days to MIC90 for Aspergillus spp.; format: functional
[13] = Ratio of AUC (0 to 24 hrs) in healthy human lung epithelial lining fluid at 400 mg, po every 12 hrs for 7 days to MIC90 for Aspergillus spp.; format: functional
[14] = Drug level in healthy human alveolar cell at 400 mg, po every 12 hrs for 7 days measured after 3 hrs of last dose; format: ADME, organism-based, Pneumocyte; conditions: alveolar cells, read-out: Drug uptake; in short: as §3
Homo sapiens [15] = experiment: Toxicity in healthy human plasma assessed as blood chemistry analysis at 400 mg, po every 12 hrs for 7 days; format: organism-based; conditions: in vivo; in short: as §2
[16] = Protein binding in human; format: ADME, organism-based; conditions: in vivo, read-out: PB
Plasma = experiment: T>MIC90 in healthy human plasma at 400 mg, po every 12 hrs for 7 days; format: functional
[17] = Ratio of Drug level in healthy human lung epithelial lining fluid to drug level in healthy human plasma at 400 mg, po every 12 hrs for 7 days measured after 5 hrs of last dose; format: ADME, organism-based
[18] = Ratio of Drug level in healthy human lung epithelial lining fluid to drug level in healthy human plasma at 400 mg, po every 12 hrs for 7 days measured after 24 hrs of last dose; format: ADME, organism-based
Homo sapiens [19] = experiment: Cardiotoxicity in healthy human assessed as corrected QT intervals at 400 mg, po every 12 hrs for 8 days; conditions: in vivo
[20] = Half life in human; format: ADME, organism-based; conditions: in vivo
Homo sapiens [21] = experiment: Toxicity in healthy human assessed as urine analysis at 400 mg, po every 12 hrs for 7 days; format: organism-based; conditions: in vivo; in short: as §2
[22] = Drug level in healthy human lung epithelial lining fluid at 400 mg, po every 12 hrs for 7 days measured after 8 hrs of last dose; format: ADME, organism-based; conditions: read-out: Drug uptake; in short: as §3
[23] = Cmax in healthy human alveolar cell at 400 mg, po every 12 hrs for 7 days; format: ADME, organism-based, Lung, Pneumocyte; parameters: dose 400 mg, route oral; conditions: alveolar cells; in short: as §1
[24] = Ratio of Cmax in healthy human plasma at 400 mg, po every 12 hrs for 7 days to MIC90 for Aspergillus spp.; format: functional
[25] = AUC (0 to 12 hrs) in healthy human plasma at 400 mg, po every 12 hrs for 7 days; format: ADME, organism-based; parameters: dose 400 mg, time < 12 hr, route oral; in short: as §1
[26] = Drug level in healthy human plasma at 400 mg, po every 12 hrs for 7 days measured after 3 hrs of last dose; format: ADME, organism-based; conditions: read-out: Drug uptake
In short: (§4)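 Same dosing: 400 mg oral suspension after a high-fat meal every 12 h, 14 doses. Blood went into EDTA tubes at 0, 3, 5, 8, 12 and 24 h after the final dose and was spun at 1,300 x g for 10 min at 4°C. Plasma was frozen and assayed by validated LC-MS/MS, LLOQ 1.00 ng/ml, calibration 1.00 to 4,000 ng/ml.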

[27] = AUC (0 to 12 hrs) in healthy human lung epithelial lining fluid at 400 mg, po every 12 hrs for 7 days; format: ADME, organism-based; parameters: time < 12 hr, dose 400 mg, route oral; in short: as §1
[28] = Ratio of AUC (0 to 24 hrs) in healthy human plasma at 400 mg, po every 12 hrs for 7 days to MIC90 for Aspergillus spp.; format: functional
[29] = Drug level in healthy human plasma at 400 mg, po every 12 hrs for 7 days measured after 8 hrs of last dose; format: ADME, organism-based; conditions: read-out: Drug uptake; in short: as §4
Homo sapiens [30] = experiment: Toxicity in healthy human assessed as vital adverse effects at 400 mg, po every 12 hrs for 7 days; format: organism-based; conditions: in vivo; in short: as §2
[31] = Drug level in healthy human lung epithelial lining fluid at 400 mg, po every 12 hrs for 7 days measured after 12 hrs of last dose; format: ADME, organism-based; conditions: read-out: Drug uptake; in short: as §3
[32] = Drug level in healthy human alveolar cell at 400 mg, po every 12 hrs for 7 days measured after 8 hrs of last dose; format: ADME, organism-based, Pneumocyte; conditions: alveolar cells, read-out: Drug uptake; in short: as §3
[33] = Cmax in healthy human lung epithelial lining fluid at 400 mg, po every 12 hrs for 7 days; format: ADME, organism-based; parameters: dose 400 mg, route oral; in short: as §1
[34] = Drug level in healthy human plasma at 400 mg, po every 12 hrs for 7 days measured after 5 hrs of last dose; format: ADME, organism-based; conditions: read-out: Drug uptake; in short: as §4
[35] = Drug level in healthy human plasma at 400 mg, po every 12 hrs for 7 days measured after 12 hrs of last dose; format: ADME, organism-based; conditions: read-out: Drug uptake; in short: as §4
[36] = Tmax in healthy human alveolar cell at 400 mg, po every 12 hrs for 7 days; format: ADME, organism-based, Pneumocyte; conditions: alveolar cells; in short: as §1
[37] = Drug level in healthy human plasma at 400 mg, po every 12 hrs for 7 days measured after 24 hrs of last dose; format: ADME, organism-based; conditions: read-out: Drug uptake; in short: as §4
[38] = Tmax in healthy human plasma at 400 mg, po every 12 hrs for 7 days; format: ADME, organism-based; in short: as §1
[39] = Drug level in healthy human alveolar cell at 400 mg, po every 12 hrs for 7 days measured after 24 hrs of last dose; format: ADME, organism-based, Pneumocyte; conditions: alveolar cells, read-out: Drug uptake; in short: as §3
[40] = T>MIC90 in healthy human lung epithelial lining fluid at 400 mg, po every 12 hrs for 7 days; format: functional
[41] = Ratio of Drug level in healthy human alveolar cell to drug level in healthy human plasma at 400 mg, po every 12 hrs for 7 days measured after 12 hrs of last dose; format: ADME, organism-based, Pneumocyte; conditions: alveolar cells / plasma
[42] = Ratio of Cmax in healthy human alveolar cell at 400 mg, po every 12 hrs for 7 days to MIC90 for Aspergillus spp.; format: functional, Pneumocyte
[43] = Ratio of Drug level in healthy human lung epithelial lining fluid to drug level in healthy human plasma at 400 mg, po every 12 hrs for 7 days measured after 12 hrs of last dose; format: ADME, organism-based
[44] = Drug level in healthy human lung epithelial lining fluid at 400 mg, po every 12 hrs for 7 days measured after 24 hrs of last dose; format: ADME, organism-based; conditions: read-out: Drug uptake; in short: as §3
[45] = Drug level in healthy human lung epithelial lining fluid at 400 mg, po every 12 hrs for 7 days measured after 5 hrs of last dose; format: ADME, organism-based; conditions: read-out: Drug uptake; in short: as §3
[46] = T>MIC90 in healthy human alveolar cell at 400 mg, po every 12 hrs for 7 days; format: functional, Pneumocyte
[47] = Ratio of Drug level in healthy human alveolar cell to drug level in healthy human plasma at 400 mg, po every 12 hrs for 7 days measured after 24 hrs of last dose; format: ADME, organism-based, Pneumocyte; conditions: alveolar cells / plasma
[48] = Drug level in healthy human lung epithelial lining fluid at 400 mg, po every 12 hrs for 7 days measured after 3 hrs of last dose; format: ADME, organism-based; conditions: read-out: Drug uptake; in short: as §3
[49] = Ratio of Drug level in healthy human lung epithelial lining fluid to drug level in healthy human plasma at 400 mg, po every 12 hrs for 7 days measured after 8 hrs of last dose; format: ADME, organism-based

## CC[C@@H]([C@H](C)O)n1ncn(-c2ccc(N3CCN(c4ccc(OC[C@@H]5CO[C@@](Cn6cncn6)(c6ccc(F)cc6F)C5)cc4)CC3)cc2)c1=O [POSACONAZOLE]
[1]
  AUC at 12 h: 715000 ng·h/mL
Homo sapiens [2]
  Activity: Non-toxic
[3]
  Kp at 5 h: 44.3
[4]
  Tmax: 5 h
[5]
  Kp at 3 h: 34.5
[6]
  concentration at 5 h: 87700 ng/mL
[7]
  concentration at 12 h: 49000 ng/mL
[8]
  Kp at 8 h: 32.5
[9]
  Kp at 3 h: 1.08
[10]
  Ratio: 2860
[11]
  Cmax: 2080 ng/mL
[12]
  Ratio: 3.72
[13]
  Ratio: 73.2
[14]
  concentration at 3 h: 46200 ng/mL
Homo sapiens [15]
  Activity: Non-toxic
[16]
  fraction unbound: < 0.02
Plasma
  T>MIC90: 22.3 h
[17]
  Kp at 5 h: 0.75
[18]
  Kp at 24 h: 0.92
Homo sapiens [19]
  Activity: Non-toxic
[20]
  half-life: 35 h
Homo sapiens [21]
  Activity: Non-toxic
[22]
  concentration at 8 h: 1690 ng/mL
[23]
  Cmax: 87700 ng/mL
[24]
  Ratio: 4.15
[25]
  AUC at 12 h: 21900 ng·h/mL
[26]
  concentration at 3 h: 1930 ng/mL
[27]
  AUC at 12 h: 18300 ng·h/mL
[28]
  Ratio: 87.6
[29]
  concentration at 8 h: 1730 ng/mL
Homo sapiens [30]
  Activity: Non-toxic
[31]
  concentration at 12 h: 1020 ng/mL
[32]
  concentration at 8 h: 60900 ng/mL
[33]
  Cmax: 1860 ng/mL
[34]
  concentration at 5 h: 1930 ng/mL
[35]
  concentration at 12 h: 1620 ng/mL
[36]
  Tmax: 5 h
[37]
  concentration at 24 h: 1280 ng/mL
[38]
  Tmax: 3.6 h
[39]
  concentration at 24 h: 60700 ng/mL
[40]
  T>MIC90: 24 h
[41]
  Kp at 12 h: 27.3
[42]
  Ratio: 175
[43]
  Kp at 12 h: 0.59
[44]
  concentration at 24 h: 1800 ng/mL
[45]
  concentration at 5 h: 1860 ng/mL
[46]
  T>MIC90: 24 h
[47]
  Kp at 24 h: 34.9
[48]
  concentration at 3 h: 1660 ng/mL
[49]
  Kp at 8 h: 0.95
